We go through 36 compounds from ChEMBL document CHEMBL1140334, “Synthesis and structure-activity relationships of pyrazine-pyridine biheteroaryls as novel, potent, and selective vascular endothelial growth factor receptor-2 inhibitors” (J Med Chem, 2005).

In one assay the test system is MRC5. Briefly: Concentration required to inhibit proliferation of human MRC5 fibroblast cell growth.
Assay [1] can be described thus: Inhibition of protein kinase C gamma. An outline of the steps:
(§1)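 Radiometric kinase assay. Conditions varied slightly per kinase. Stopped with PBS/100 mM EDTA, read by scintillation counting. IC50 by linear regression of % inhibition, mean of at least two determinations.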

A short description of assay [2]: Inhibition of protein kinase A. An outline of the steps:
as §1

The target of a further assay is Casein kinase I. Briefly: Inhibition of casein kinase 1. It is filed as protein assay.
The target of assay [3] is Glycogen synthase kinase-3 (Homo sapiens, UniProt P49840+P49841). Briefly: Inhibition of glycogen synthase kinase-3. It is filed as protein assay. An outline of the steps:
as §1

A further assay deals with HASMC. Briefly: Concentration required to inhibit proliferation of HASMC. The settings on record: Homo sapiens.
Assay [4] deals with HUVEC. Briefly: Concentration required to inhibit proliferation of HUVEC. The settings on record: Homo sapiens.
Assay [5] has as its system A-375. Briefly: Concentration required to inhibit proliferation of A375 human amelanotic melanoma cell growth.
The test system of another assay is HCT-116. Briefly: Concentration required to inhibit proliferation of human HCT116 colon cancer cell growth.
The test system of the next assay is HeLa. Briefly: Concentration required to inhibit proliferation of HeLa cell growth. Particulars: Homo sapiens.
The test system of assay [6] is HUVEC. Briefly: Concentration inhibiting VEGF stimulated (2 ng/well) HUVE cell proliferation. The settings on record: Homo sapiens.
Assay [7] is described as follows: Inhibition of cyclin-dependent kinase 1 activity. An outline of the steps:
as §1

For assay [8], the target named is T1, Vascular endothelial growth factor receptor 2 (Homo sapiens, UniProt P35968). Briefly: Inhibition of vascular endothelial growth factor receptor 2. An outline of the steps:
as §1

For assay [9], the target named is T1, Vascular endothelial growth factor receptor 2. Briefly: Inhibitory concentration (experimental) against vascular endothelial growth factor receptor 2. An outline of the steps: as §1
The next assay has as its target Insulin receptor (Homo sapiens, UniProt P06213). Briefly: Inhibition of insulin Receptor kinase. An outline of the steps: as §1
The next assay concerns the target Casein kinase II (Homo sapiens, UniProt P19784+P67870+P68400). Briefly: Inhibition of casein kinase 2. Type of assay: protein-complex assay. An outline of the steps:
as §1

In assay [10] the test system is A-375. Briefly: The antitumor activity shown by the compound against A375 human melanoma xenografts growing in nude mice (10 mg/kg, i.p.) in terms of mean day of survival. It is filed as functional, Mus musculus. An outline of the steps:
(§2)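 Female nude mice carried subcutaneous flank implants of 1 mm3 A375 fragments and were pair-matched on day 1 at tumors of 62-126 mg. Dosing was i.p. once daily for 30 days, in 1.5% Pluronic F108 vehicle; the study ended at day 60. Tumor weight was taken as (w2l)/2. Mice were euthanized at 2.0 g, and MDS was derived from calculated time to endpoint.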
On the technique in general: In xenograft studies the graft and the host belong to different species.

Assay [11] has as its system A-375. Briefly: The antitumor activity shown by the compound against A375 human melanoma xenografts growing in nude mice (75 mg/kg, i.p.) in terms of mean day of survival. It is filed as functional, Mus musculus. An outline of the steps: as §2
For the next assay, the target named is CaM kinase II (Homo sapiens, UniProt Q13557+Q13555+Q13554+Q9UQM7). Briefly: Inhibition of calcium/calmodulin-dependent protein kinase type II. Type of assay: protein assay.
In assay [12] the target is Mitogen-activated protein kinase 1 (Homo sapiens, UniProt P28482). Briefly: Inhibition of mitogen-activated protein kinase. An outline of the steps:
as §1

Assay [13] concerns the target Protein kinase C beta type (Homo sapiens, UniProt P05771). Briefly: Inhibition of protein kinase C beta activity. An outline of the steps:
as §1

Chain of Insulin receptor (P06213 28-758 limits assumed): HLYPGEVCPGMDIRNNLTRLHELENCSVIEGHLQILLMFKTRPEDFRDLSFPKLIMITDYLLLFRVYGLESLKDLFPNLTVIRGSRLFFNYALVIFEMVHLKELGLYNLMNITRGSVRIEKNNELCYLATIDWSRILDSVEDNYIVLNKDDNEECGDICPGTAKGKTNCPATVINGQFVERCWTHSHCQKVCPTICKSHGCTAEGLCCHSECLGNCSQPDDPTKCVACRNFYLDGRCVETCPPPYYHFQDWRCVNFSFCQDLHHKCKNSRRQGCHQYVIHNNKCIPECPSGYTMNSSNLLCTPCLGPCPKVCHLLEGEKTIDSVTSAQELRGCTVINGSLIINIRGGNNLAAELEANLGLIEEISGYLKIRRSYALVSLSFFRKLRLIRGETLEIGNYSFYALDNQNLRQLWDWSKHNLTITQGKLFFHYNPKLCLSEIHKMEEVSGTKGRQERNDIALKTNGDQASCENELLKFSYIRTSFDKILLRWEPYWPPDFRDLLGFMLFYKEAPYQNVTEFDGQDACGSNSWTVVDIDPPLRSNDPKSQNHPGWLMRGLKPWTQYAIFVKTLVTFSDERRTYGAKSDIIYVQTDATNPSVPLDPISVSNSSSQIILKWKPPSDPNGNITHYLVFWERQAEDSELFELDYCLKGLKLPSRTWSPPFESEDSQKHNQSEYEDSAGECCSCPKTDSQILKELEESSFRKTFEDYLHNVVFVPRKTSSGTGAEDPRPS
Chain of Insulin receptor (P06213 763-1382 limits assumed): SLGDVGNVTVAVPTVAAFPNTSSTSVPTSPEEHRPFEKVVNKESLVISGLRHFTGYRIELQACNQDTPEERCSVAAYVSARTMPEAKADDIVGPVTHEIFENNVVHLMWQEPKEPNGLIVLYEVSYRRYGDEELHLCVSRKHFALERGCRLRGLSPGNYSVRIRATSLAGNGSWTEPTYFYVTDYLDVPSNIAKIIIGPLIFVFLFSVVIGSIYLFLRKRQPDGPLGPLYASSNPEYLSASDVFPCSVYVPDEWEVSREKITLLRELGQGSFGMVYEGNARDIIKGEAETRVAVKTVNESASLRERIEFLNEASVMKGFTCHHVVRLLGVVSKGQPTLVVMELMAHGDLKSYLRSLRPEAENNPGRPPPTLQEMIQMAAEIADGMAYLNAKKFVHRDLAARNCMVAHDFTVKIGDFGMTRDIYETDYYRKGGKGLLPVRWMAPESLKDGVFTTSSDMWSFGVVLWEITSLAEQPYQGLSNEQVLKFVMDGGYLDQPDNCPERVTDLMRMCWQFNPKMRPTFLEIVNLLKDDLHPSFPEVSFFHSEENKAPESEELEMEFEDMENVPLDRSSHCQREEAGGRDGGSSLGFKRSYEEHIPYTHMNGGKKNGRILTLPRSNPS
Chain of Casein kinase II (P67870 whole entry): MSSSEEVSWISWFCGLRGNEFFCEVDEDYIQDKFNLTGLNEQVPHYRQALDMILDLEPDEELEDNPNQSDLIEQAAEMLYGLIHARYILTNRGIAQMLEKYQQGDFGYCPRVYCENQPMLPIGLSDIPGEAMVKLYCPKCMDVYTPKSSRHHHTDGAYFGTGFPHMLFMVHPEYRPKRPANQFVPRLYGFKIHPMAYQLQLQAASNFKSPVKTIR
Chain of Casein kinase II (P68400 whole entry): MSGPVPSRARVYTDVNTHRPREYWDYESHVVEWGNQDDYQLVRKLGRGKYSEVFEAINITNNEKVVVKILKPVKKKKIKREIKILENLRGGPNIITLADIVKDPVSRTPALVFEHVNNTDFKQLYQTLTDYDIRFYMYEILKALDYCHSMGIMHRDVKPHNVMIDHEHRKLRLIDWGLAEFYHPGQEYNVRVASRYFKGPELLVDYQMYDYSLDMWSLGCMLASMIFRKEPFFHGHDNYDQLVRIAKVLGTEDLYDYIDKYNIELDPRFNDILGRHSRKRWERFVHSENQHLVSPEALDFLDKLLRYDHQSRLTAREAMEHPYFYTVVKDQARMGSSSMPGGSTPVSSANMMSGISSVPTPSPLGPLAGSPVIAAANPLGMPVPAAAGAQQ
Chain of Casein kinase II (P19784 whole entry): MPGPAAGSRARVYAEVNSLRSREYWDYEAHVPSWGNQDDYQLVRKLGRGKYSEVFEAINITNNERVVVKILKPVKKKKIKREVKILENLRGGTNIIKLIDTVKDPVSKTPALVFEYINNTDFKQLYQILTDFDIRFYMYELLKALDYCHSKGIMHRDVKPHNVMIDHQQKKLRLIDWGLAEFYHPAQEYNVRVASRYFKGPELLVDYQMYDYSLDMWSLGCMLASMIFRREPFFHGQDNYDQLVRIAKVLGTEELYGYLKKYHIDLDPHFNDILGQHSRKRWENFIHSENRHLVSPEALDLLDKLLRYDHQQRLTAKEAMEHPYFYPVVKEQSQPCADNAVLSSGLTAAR
Chain of Mitogen-activated protein kinase 1 (P28482 whole entry): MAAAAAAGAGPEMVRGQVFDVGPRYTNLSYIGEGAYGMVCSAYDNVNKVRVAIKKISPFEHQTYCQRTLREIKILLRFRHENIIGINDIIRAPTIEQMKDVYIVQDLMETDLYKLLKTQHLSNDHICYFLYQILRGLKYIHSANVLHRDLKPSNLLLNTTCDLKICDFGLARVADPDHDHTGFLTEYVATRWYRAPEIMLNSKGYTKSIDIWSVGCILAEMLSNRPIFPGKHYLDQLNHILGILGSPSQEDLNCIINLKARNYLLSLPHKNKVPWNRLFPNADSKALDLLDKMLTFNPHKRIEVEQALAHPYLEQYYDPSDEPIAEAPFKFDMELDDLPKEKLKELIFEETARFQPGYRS
T1 sequence (P35968 whole entry): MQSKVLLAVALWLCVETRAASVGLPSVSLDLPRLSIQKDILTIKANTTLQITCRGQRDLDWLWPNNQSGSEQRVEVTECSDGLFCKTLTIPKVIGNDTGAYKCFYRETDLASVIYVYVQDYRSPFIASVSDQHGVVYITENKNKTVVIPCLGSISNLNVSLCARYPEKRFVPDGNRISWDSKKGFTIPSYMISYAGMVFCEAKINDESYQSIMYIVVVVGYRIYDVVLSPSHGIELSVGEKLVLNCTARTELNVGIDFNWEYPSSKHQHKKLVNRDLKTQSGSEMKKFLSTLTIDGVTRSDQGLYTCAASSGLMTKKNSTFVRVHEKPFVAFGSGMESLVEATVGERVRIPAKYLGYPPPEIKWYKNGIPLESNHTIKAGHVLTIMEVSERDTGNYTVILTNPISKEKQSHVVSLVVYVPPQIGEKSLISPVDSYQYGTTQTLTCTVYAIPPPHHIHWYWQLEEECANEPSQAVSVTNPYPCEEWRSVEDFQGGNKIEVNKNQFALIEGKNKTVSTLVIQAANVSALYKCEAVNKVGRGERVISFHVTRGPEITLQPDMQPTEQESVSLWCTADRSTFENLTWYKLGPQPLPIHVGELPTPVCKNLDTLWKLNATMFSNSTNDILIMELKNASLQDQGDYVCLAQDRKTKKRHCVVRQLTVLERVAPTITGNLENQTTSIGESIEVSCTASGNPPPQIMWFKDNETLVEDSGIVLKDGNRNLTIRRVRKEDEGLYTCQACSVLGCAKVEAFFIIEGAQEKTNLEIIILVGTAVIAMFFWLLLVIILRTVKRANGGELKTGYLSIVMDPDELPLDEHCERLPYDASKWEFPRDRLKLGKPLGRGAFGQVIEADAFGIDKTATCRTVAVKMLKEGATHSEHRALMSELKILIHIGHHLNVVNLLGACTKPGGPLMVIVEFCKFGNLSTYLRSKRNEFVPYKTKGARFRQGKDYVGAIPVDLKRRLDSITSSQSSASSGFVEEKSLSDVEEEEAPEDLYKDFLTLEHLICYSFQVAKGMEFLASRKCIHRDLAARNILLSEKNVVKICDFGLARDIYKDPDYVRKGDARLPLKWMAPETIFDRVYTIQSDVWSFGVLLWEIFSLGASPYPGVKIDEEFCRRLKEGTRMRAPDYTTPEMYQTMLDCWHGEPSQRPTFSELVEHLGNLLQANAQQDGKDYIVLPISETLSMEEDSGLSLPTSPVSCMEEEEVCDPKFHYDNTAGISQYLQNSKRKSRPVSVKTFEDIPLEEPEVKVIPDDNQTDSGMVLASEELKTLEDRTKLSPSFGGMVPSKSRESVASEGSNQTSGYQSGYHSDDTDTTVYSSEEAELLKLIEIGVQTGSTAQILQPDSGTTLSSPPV
Chain of Protein kinase C beta type (P05771 whole entry): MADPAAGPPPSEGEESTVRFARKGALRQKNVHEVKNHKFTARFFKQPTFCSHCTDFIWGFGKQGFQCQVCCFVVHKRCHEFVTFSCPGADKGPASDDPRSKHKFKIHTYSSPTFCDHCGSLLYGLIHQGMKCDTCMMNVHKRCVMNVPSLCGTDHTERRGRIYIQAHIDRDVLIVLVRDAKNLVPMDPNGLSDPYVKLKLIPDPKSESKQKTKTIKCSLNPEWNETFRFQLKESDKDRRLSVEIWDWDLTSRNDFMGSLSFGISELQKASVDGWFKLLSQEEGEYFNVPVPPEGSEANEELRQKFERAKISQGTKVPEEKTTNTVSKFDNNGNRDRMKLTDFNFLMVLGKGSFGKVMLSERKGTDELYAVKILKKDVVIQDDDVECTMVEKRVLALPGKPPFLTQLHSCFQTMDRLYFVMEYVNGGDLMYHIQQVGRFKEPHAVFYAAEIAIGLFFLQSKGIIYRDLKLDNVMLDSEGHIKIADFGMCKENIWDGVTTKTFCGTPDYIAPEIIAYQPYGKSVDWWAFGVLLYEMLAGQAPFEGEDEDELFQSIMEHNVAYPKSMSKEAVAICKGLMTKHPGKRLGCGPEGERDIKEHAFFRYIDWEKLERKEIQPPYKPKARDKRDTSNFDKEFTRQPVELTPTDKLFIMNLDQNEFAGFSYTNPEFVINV

The term IC50 denotes the concentration at which inhibition is half-maximal. For the compound `OCCCNc1cncc(-c2cncc(Nc3cccc(Cl)c3)n2)c1`, the IC50 was 6.6 µM in the assay with MRC5; greater than 10 µM in [1]; greater than 10 µM in [2]; greater than 10 µM against Casein kinase I; 0.478 µM in [3] (read-out: IC50); 3.87 µM in the assay with HASMC. Besides, the IC50 in the assay with HUVEC [4] was 1.68 µM; in the assay on A-375 [5], greater than 10 µM; in the assay on HCT-116 it was greater than 10 µM; in the assay with HeLa it was greater than 10 µM; in the assay with HUVEC [6] it was 0.164 µM; in [7], greater than 10 µM.

With `O=C(NCCCO)c1cncc(-c2cncc(Nc3cccc(Cl)c3)n2)c1`, the values for the IC50 in [8], in [9] and in assay [7] were 2.38 µM, 2.4 µM and greater than 10 µM, respectively.

Consider `O=C(COc1ccccc1)Nc1cncc(-c2cncc(Nc3cccc(Cl)c3)n2)c1`, for which the IC50 in assay [8] and in assay [7] was greater than 10 µM in each case.

As for `OCCCNc1cncc(-c2cncc(Nc3ccccc3Cl)n2)c1`, the IC50 in [8] is 1.01 µM; in [9] it was 1 µM; in assay [7], greater than 10 µM.

Regarding `Clc1cccc(Nc2cncc(-c3cncc(NCCCCc4ccncc4)c3)n2)c1`, the IC50 is 0.266 µM in assay [8], 0.263 µM in [9] and 10 µM in [7].

`OCCNc1cncc(-c2cncc(Nc3cccc(Cl)c3)n2)c1`: the IC50 in assay [8] was 0.275 µM; in assay [9], 0.275 µM; in assay [7], greater than 10 µM.

For `OCCCCNc1cncc(-c2cncc(Nc3cccc(Cl)c3)n2)c1`, the IC50 in the assay on MRC5 is 3.61 µM; in assay [1] it was greater than 10 µM; against Insulin receptor, greater than 10 µM; in assay [2], greater than 10 µM; against Casein kinase II, greater than 10 µM; in assay [8], 0.063 µM. Also, the IC50 in assay [9] was 0.0631 µM; in assay [3], 4.02 µM; on CaM kinase II it was greater than 10 µM; in assay [12] it was greater than 10 µM; with HASMC, 3.23 µM; with HUVEC [4], 1.17 µM. Further, the IC50 is 6.08 µM in the assay with A-375 [5]; greater than 10 µM with HCT-116; 5.56 µM with HeLa; 0.063 µM in the assay with HUVEC [6]; greater than 10 µM in assay [13]; greater than 10 µM in assay [7]. Further, the MDS with A-375 [10] amounted to 24; with A-375 [11], 29.2.

`Clc1cccc(Nc2cncc(-c3cncc(NCC4CCOCC4)c3)n2)c1`: the half-maximal inhibitory concentration (IC50) is 0.391 µM in assay [8], 0.389 µM in assay [9] and greater than 10 µM in assay [7].

Turning to `OCCCNc1cncc(-c2cncc(NCc3ccccc3)n2)c1`, the results for the IC50 in assay [8], in [9] and in assay [7] were 1.05 µM, 1.05 µM and greater than 10 µM, respectively.

As to `OCCCNc1cnc(F)c(-c2cncc(Nc3cccc(Cl)c3)n2)c1`, the IC50 was 0.251 µM in assay [8], 0.251 µM in assay [9] and greater than 10 µM in [7].

Consider `CN(C)c1ccc(C(=O)Nc2cncc(-c3cncc(Nc4cccc(Cl)c4)n3)c2)cc1`, for which the IC50 in assay [8] and in assay [7] was greater than 10 µM in each case.

For `OCCCNc1cnc(Cl)c(-c2cncc(Nc3cccc(Cl)c3)n2)c1`, the IC50 in assay [8] and in assay [7] was greater than 10 µM each time.

Turning to `Clc1ccc(Nc2cncc(-c3cncc(NCCCc4ccncc4)c3)n2)cc1Cl`, the IC50 is 0.189 µM in assay [8], 0.191 µM in assay [9] and greater than 10 µM in assay [7].

Regarding `Nc1ncc(NCCCO)cc1-c1cncc(Nc2cccc(Cl)c2)n1`, the IC50 in assay [8] was 1.36 µM; in assay [9], 1.35 µM; in assay [7] it was greater than 10 µM.

Take `CN1CCN(CCCNc2cncc(-c3cncc(Nc4cccc(Cl)c4)n3)c2)CC1`: the IC50 in assay [8] is 0.123 µM; in assay [9], 0.123 µM; in assay [7] it was greater than 10 µM.

For `OCCCNc1cncc(-c2cncc(Nc3cccc(F)c3)n2)c1`, the IC50 in assay [8] is 0.168 µM; in [9] it was 0.17 µM; in assay [7], greater than 10 µM.

Take `Clc1ccc(Nc2cncc(-c3cncc(NCCCc4ccncc4)c3)n2)cc1`: the IC50 in assay [8] is 1 µM; in assay [9], 1 µM; in [7], greater than 10 µM.

Take `Clc1cccc(Nc2cncc(-c3cncc(NCCCN4CCNCC4)c3)n2)c1`: the values for the IC50 in assay [8], in assay [9] and in assay [7] were 0.236 µM, 0.234 µM and 5.62 µM, respectively.

As for `Clc1cccc(Nc2cncc(-c3cncc(NCCOc4ccccc4)c3)n2)c1`, the IC50 in assay [8] and in assay [7] was greater than 10 µM in each case.

`Clc1cccc(Nc2cncc(-c3cncc(NCCCc4ccccc4)c3)n2)c1`: the IC50 in [8] was 2.28 µM; in [9], 2.29 µM; in assay [7], greater than 10 µM.

Regarding `COCC(=O)Nc1cncc(-c2cncc(Nc3cccc(Cl)c3)n2)c1`, the IC50 in assay [8] is 0.303 µM; in assay [9], 0.302 µM; in assay [7], greater than 10 µM.

Regarding `Clc1cccc(Nc2cncc(-c3cncc(NCCCN4CCOCC4)c3)n2)c1`, the IC50 in [8] is 0.18 µM; in assay [9] it was 0.182 µM; in assay [7], greater than 10 µM.

With `Clc1cccc(Nc2cncc(-c3cncc(NCCCN4CCCCC4)c3)n2)c1`, the IC50 is 0.399 µM in [8], 0.398 µM in assay [9] and 5.38 µM in assay [7].

With `Nc1cncc(-c2cncc(Nc3cccc(Cl)c3)n2)c1`, the figures for the IC50 in [8], in [9] and in assay [7] were 1.16 µM, 1.15 µM and greater than 10 µM, respectively.

For `O=C(COCc1ccccc1)Nc1cncc(-c2cncc(Nc3cccc(Cl)c3)n2)c1`, the IC50 in [8] and in assay [7] was greater than 10 µM each time.

As to `COc1cccc(Nc2cncc(-c3cncc(NCCCO)c3)n2)c1`, the IC50 is 0.74 µM in assay [8], 0.741 µM in [9] and greater than 10 µM in [7].

Turning to `O=C(CCCNc1cncc(-c2cncc(Nc3cccc(Cl)c3)n2)c1)N1CCCCC1`, the IC50 in assay [8] is 0.61 µM; in assay [9], 0.617 µM; in [7] it was greater than 10 µM.

On to `COCCC(=O)Nc1cncc(-c2cncc(Nc3cccc(Cl)c3)n2)c1`, for which the IC50 in assay [8] was 0.593 µM; in assay [9], 0.589 µM; in [7], greater than 10 µM.

For `CN(C)CCCNc1cncc(-c2cncc(Nc3cccc(Cl)c3)n2)c1`, the IC50 is 0.135 µM in assay [8], 0.135 µM in [9] and greater than 10 µM in [7].

Consider `OCCCNc1cncc(-c2cncc(Oc3cccc(Cl)c3)n2)c1`, for which the IC50 in assay [8] and in assay [7] was greater than 10 µM each time.

Turning to `O=C(O)CCCNc1cncc(-c2cncc(Nc3cccc(Cl)c3)n2)c1`, the IC50 is 0.568 µM in [8], 0.575 µM in assay [9] and 5.22 µM in assay [7].

As for `CN(C)CCNC(=O)c1cncc(-c2cncc(Nc3cccc(Cl)c3)n2)c1`, the IC50 in assay [8] was 4.3 µM; in assay [9] it was 4.27 µM; in [7] it was 3.69 µM.

With `Clc1cccc(Nc2cncc(-c3cncc(NCCCc4ccncc4)c3)n2)c1`, the IC50 in assay [8] was 0.076 µM; in assay [9], 0.0759 µM; in assay [7], greater than 10 µM.

Take `O=C(CO)Nc1cncc(-c2cncc(Nc3cccc(Cl)c3)n2)c1`: the IC50 in assay [8] was 0.346 µM; in [9], 0.347 µM; in assay [7], greater than 10 µM.

`Clc1cccc(Nc2cncc(-c3cncc(NCCCn4cccn4)c3)n2)c1`: the IC50 is 3.61 µM with MRC5; greater than 10 µM against Insulin receptor; greater than 10 µM in [2]; 5.6 µM on Casein kinase I; 8.1 µM at Casein kinase II; 0.094 µM in assay [8]. Also, the IC50 is 0.0933 µM in assay [9]; 0.606 µM in [3]; greater than 10 µM on CaM kinase II; greater than 10 µM in assay [12]; 3 µM in the assay with HASMC; 1.39 µM in the assay on HUVEC [4]. For the same compound, the IC50 is 2.84 µM in the assay with A-375 [5]; 5.24 µM in the assay with HCT-116; 3.5 µM in the assay with HeLa; 0.12 µM with HUVEC [6]; greater than 10 µM in assay [7].

For `Clc1cccc(Nc2cncc(-c3cncc(NCCCn4cncn4)c3)n2)c1`, the IC50 with MRC5 was 6.72 µM; against Insulin receptor it was greater than 10 µM; in assay [2] it was greater than 10 µM; at Casein kinase I, 6.5 µM; at Casein kinase II it was 7.2 µM; in assay [8] it was 0.067 µM. Moreover, the IC50 in assay [9] was 0.0676 µM; in assay [3] it was 0.196 µM; in [12], greater than 10 µM; in the assay on HASMC, 2.98 µM; in the assay on HUVEC [4], 1.07 µM; with A-375 [5], 5.16 µM. Also, the IC50 in the assay on HCT-116 is greater than 10 µM; with HeLa it was 6.06 µM; with HUVEC [6], 0.057 µM; in [7], greater than 10 µM.
